RanGTP-Imp inh = inhibitors of RanGTP-importin-beta interaction, primary screen, biochemical, FRET, CFP-Ran, YFP-importin-beta, homogeneous; cell-free CFP-Ran/YFP-importin-beta FRET ratio; inhibition, % (no concentration beside the values); 1.1% of 300,000 active; AID 2216;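 active = more than half of the replicate wells show a fall in the fluorescence ratio signal beyond about 16%, limit read from the data, passing the limit was not always enough; inconclusive = exactly half of the replicate wells pass the set limit; inactive = fewer than half of replicates pass the limit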;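 note: 0% = DMSO wells and 100% = Ran loaded with GDP instead of GTP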
Runt-SMMHC FRET = blocks binding of human RUNX1 Runt domain to CBFb-SMMHC; Q01196+Q13951; Cerulean-Runt/Venus-CBFb-SMMHC FRET ratio 530/480, 1 h; inhibition, % at 20 µM; AID 1434; 0.74% of 220,000 active;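 active = mean inhibition across duplicate retests at 20 µM reaching about 50%, limit read from the data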;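 note: 0% = DMSO wells and 100% = wells with excess untagged CBFb-SMMHC; inhibitors lower the FRET ratio by blocking Runt binding to CBFb-SMMHC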
PERK inh = inhibitors of human PERK kinase; CHO PERK-DD fusion, SEAP luminescence translation reporter; inhibition, % at 5.6 µM; 0.17% of 220,000 active;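 active = inhibition above the mean inhibition of all tested compounds plus 3 SD, set separately per screening campaign, cut at about 2.9% in these data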;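 note: PERK kinase domain activated by AP20187 dimerizer at 100 nM; 0% = DMSO with dimerizer and 100% = rapamycin at 8.4 µM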
Hck Nef HTS = human Hck-Nef kinase inhibition; P08631; Recombinant Hck-YEEI plus Nef, Z-Lyte FRET kinase assay; inhibition, % at 20 µM; 0.68% of 220,000 active; AID 463187;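 active = Hck-Nef kinase inhibition above about 50%, limit read from the data; inactive = inhibition below that limit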;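 note: 0% = DMSO with Hck plus Nef and 100% = Hck alone without Nef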
Target sequence (P08631 whole entry, looked up): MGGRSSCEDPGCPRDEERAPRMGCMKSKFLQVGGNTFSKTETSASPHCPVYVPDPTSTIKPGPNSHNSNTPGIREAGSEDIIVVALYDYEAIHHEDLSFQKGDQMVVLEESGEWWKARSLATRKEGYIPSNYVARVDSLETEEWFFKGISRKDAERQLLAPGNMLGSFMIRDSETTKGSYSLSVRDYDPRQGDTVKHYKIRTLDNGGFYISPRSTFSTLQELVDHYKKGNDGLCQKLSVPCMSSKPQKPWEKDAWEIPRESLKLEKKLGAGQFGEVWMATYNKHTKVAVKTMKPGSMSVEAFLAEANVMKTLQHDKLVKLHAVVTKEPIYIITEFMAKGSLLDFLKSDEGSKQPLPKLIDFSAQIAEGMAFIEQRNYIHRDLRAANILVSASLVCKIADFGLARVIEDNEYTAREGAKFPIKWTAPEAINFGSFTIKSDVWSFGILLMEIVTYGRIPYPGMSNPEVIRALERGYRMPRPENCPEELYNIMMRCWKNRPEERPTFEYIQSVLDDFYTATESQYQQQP
eIF4E-4G inh = blocks eIF4E binding to eIF4G | AID 782 | inhibition, % at 21.7 µM | TR-FRET eIF4E-eIF4GI(517-606) binding, 2 h | P63073+Q04637 | 0.37% of 220,000 active;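 active = inhibition above about 30%, limit read from the data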;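 note: 0% = full FRET control wells and 100% = background wells lacking eIF4GI fragment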
Runt-CBFb FRET = Runt domain-CBFb interaction inhibition; 0.46% of 220,000 active; Cerulean-Runt/Venus-CBFb FRET ratio 530/480, 1 h; Q01196+Q13951; inhibition, % at 20 µM; AID 1496;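 active = inhibition over about 50% at 20 µM in the single-dose screen, limit read from the data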;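 note: 0% = DMSO wells and 100% = excess unlabeled CBFb competitor control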
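Assay system: Cerulean-tagged RUNX1 Runt domain (FRET donor) fusion protein / Amount: 100 nM each of Venus-CBFb and Cerulean-Runt domain / Medium: Tris buffer pH 7.5 with salts and BSA / Also added: Venus-CBFb 100 nM / Schedule: 1 h complex formation plus 1 h compound treatment, room temperature / Signal: FRET fluorescence / Read-out: loss of energy transfer signal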
* = called active by the depositor. The list is not random: actives were taken first. Their share in the collection is about 2.2%.

What do the screens show for `COc1ccc(-n2cnc3cc(NCc4ccccn4)ccc32)cc1`?
RanGTP-Imp inh: 10; Runt-SMMHC FRET: 1; PERK inh: 0; Hck Nef HTS: -1; eIF4E-4G inh: -1; Runt-CBFb FRET: 1

Results for CCOc1ccc2nc(NCCNC(=O)CC)c(C#N)cc2c1 ?
RanGTP-Imp inh: 2; Runt-SMMHC FRET: 95*; PERK inh: -1; Hck Nef HTS: 7; eIF4E-4G inh: 5; Runt-CBFb FRET: 10

How did COc1ccccc1NC(=O)c1cc2ccccc2o/c1=N\O do in these assays?
RanGTP-Imp inh: -2; Runt-SMMHC FRET: 62*; eIF4E-4G inh: -1; Runt-CBFb FRET: 48

How did COC(=O)C1=C(C)NC2=C(C(=O)CC(C)(C)C2)C1c1cccc(C)n1 (stereo not drawn) do in these assays?
RanGTP-Imp inh: 9; Runt-SMMHC FRET: 87*; PERK inh: 0; Hck Nef HTS: 22; eIF4E-4G inh: 2; Runt-CBFb FRET: 35

Results for CCC1CCCCN1C(=O)CSc1nc2c(cnn2-c2ccc(C)cc2)c(=O)[nH]1 (stereo not drawn) ?
RanGTP-Imp inh: 5; Runt-SMMHC FRET: 0; PERK inh: 3.2*; Hck Nef HTS: 1; eIF4E-4G inh: -9; Runt-CBFb FRET: 1

Results for COc1ccc(N=Cc2nc(-c3ccco3)oc2O)cc1 ?
RanGTP-Imp inh: 20*; Runt-SMMHC FRET: 5; PERK inh: 1; Hck Nef HTS: -1; eIF4E-4G inh: 2; Runt-CBFb FRET: 1

What do the screens show for `CC(C)(C)N/N=C/c1c(O)n(-c2ccc(Cl)cn2)c(=O)c2ccccc12`?
RanGTP-Imp inh: 8; Runt-SMMHC FRET: 20; PERK inh: 0; Hck Nef HTS: 8; eIF4E-4G inh: 4; Runt-CBFb FRET: 0

How did Cc1ccccc1C(=O)Nc1cccc(C(=O)N/N=C/c2cc(Cl)cc([N+](=O)[O-])c2O)c1 do in these assays?
RanGTP-Imp inh: 1; Runt-SMMHC FRET: -8; PERK inh: 1; Hck Nef HTS: -22; eIF4E-4G inh: 36*; Runt-CBFb FRET: -11

What do the screens show for `CCOc1ccc(NC(=O)CCC(=O)OC)cc1`?
RanGTP-Imp inh: -2; Runt-SMMHC FRET: -2; PERK inh: 0; Hck Nef HTS: 1; eIF4E-4G inh: 5; Runt-CBFb FRET: -2

Results for O=C(CNCC(=O)Nc1ccc(F)c(F)c1F)Nc1ccc(F)c(F)c1F ?
RanGTP-Imp inh: 2

How did CCOC(=O)C(=O)Nc1sc(C(=O)N(CC)CC)c(C)c1C#N do in these assays?
RanGTP-Imp inh: -4; Runt-SMMHC FRET: 1; PERK inh: 1; Hck Nef HTS: 19; eIF4E-4G inh: 0; Runt-CBFb FRET: 0

How did CC(C)N1CCc2c(sc(NC(=O)c3ccc(S(=O)(=O)N4CCCCC4C)cc3)c2C(N)=O)C1 (stereo not drawn) do in these assays?
RanGTP-Imp inh: 107*

How did COc1ccc(-c2nnc(S/C(=C/c3ccc(Cl)cc3)C(=O)O)o2)cc1 do in these assays?
RanGTP-Imp inh: inconclusive; Runt-SMMHC FRET: -4; PERK inh: 1; Hck Nef HTS: 25; eIF4E-4G inh: -2; Runt-CBFb FRET: 3

Results for CCN(c1cccc(C)c1)S(=O)(=O)c1cc(CN2C(=O)c3cccnc3C2=O)ccc1OC ?
RanGTP-Imp inh: 1

Results for NC(=O)Cc1nc(-c2ccc(F)cc2)cs1 ?
RanGTP-Imp inh: -2; Runt-SMMHC FRET: -2; PERK inh: 1; Hck Nef HTS: 19; eIF4E-4G inh: -2; Runt-CBFb FRET: 0

What do the screens show for `COC(=O)c1c(/N=C/N(C)C)sc2c1CCN(c1ncc(C(F)(F)F)cc1Cl)C2`?
RanGTP-Imp inh: 9; Runt-SMMHC FRET: 58*; PERK inh: 0; Hck Nef HTS: 25; eIF4E-4G inh: 3; Runt-CBFb FRET: 5

How did N#C/C(=C\c1ccc(-c2ccccc2[N+](=O)[O-])o1)C(=O)Nc1nc(-c2cccs2)cs1 do in these assays?
RanGTP-Imp inh: 1; Runt-SMMHC FRET: -6; PERK inh: 1; Hck Nef HTS: 23; eIF4E-4G inh: 7; Runt-CBFb FRET: -2

How did CC1(C)OC(=O)C(=NNc2ccccc2[N+](=O)[O-])C(=O)O1 do in these assays?
RanGTP-Imp inh: 4; Runt-SMMHC FRET: 0; PERK inh: 0; Hck Nef HTS: 16; eIF4E-4G inh: -2; Runt-CBFb FRET: -1

How did N=c1oc2cc(O)ccc2cc1C(=O)Nc1nc2ccccc2s1 do in these assays?
RanGTP-Imp inh: 136*; Runt-SMMHC FRET: 63*; PERK inh: 1; Hck Nef HTS: 81*; eIF4E-4G inh: -12; Runt-CBFb FRET: 19

How did Cc1ccc2c(c1C)NC(C)CC2C (stereo not drawn) do in these assays?
RanGTP-Imp inh: inconclusive; Runt-SMMHC FRET: 1; PERK inh: 3.4*; Hck Nef HTS: 0; eIF4E-4G inh: -5; Runt-CBFb FRET: -1

What do the screens show for `COc1ccc(N2CCN(C(=O)c3cc4c(=O)n(Cc5ccccc5)ccc4nc3C)CC2)cc1`?
RanGTP-Imp inh: 2

Results for Cc1cccc2cc(C#N)c(NCCCNS(=O)(=O)c3ccc(Cl)cc3)nc12 ?
RanGTP-Imp inh: 47*; Runt-SMMHC FRET: 74*; PERK inh: 0; Hck Nef HTS: 30; eIF4E-4G inh: -10; Runt-CBFb FRET: 31

What do the screens show for `Cc1nn(C)c(Cl)c1CN1CCN(C2CCCCC2)C(CCO)C1` (stereo not drawn)?
RanGTP-Imp inh: 4; Runt-SMMHC FRET: -5; PERK inh: 1; Hck Nef HTS: 19; eIF4E-4G inh: 0; Runt-CBFb FRET: 118*

Results for Cc1ccc2nc(N3CCN(C(=O)CCC(=O)O)CC3)nc(-c3ccccc3)c2c1 ?
RanGTP-Imp inh: 30*

What do the screens show for `CCC1=[N+](CC(=O)c2ccc(C)cc2)CCn2c(C)ccc21`?
RanGTP-Imp inh: 44*; Runt-SMMHC FRET: -15; PERK inh: 0; Hck Nef HTS: 2; eIF4E-4G inh: 5; Runt-CBFb FRET: -4

What do the screens show for `COc1cc(C2C=C(c3cccs3)Nc3ncnn32)cc(OC)c1OC` (stereo not drawn)?
Runt-SMMHC FRET: 93*; PERK inh: 1; Hck Nef HTS: 5; eIF4E-4G inh: -1; Runt-CBFb FRET: 20

Results for CC(=O)c1ccc(N/N=C(/C(N)=O)C2=NC(C)(C)Cc3ccccc32)cc1 ?
RanGTP-Imp inh: 9; Runt-SMMHC FRET: 2; PERK inh: -1; Hck Nef HTS: 72*; eIF4E-4G inh: 0; Runt-CBFb FRET: -4

How did CCc1noc(C)c1C(=O)NCCc1ccc(OC)c(OC)c1 do in these assays?
RanGTP-Imp inh: inconclusive; Runt-SMMHC FRET: 5; PERK inh: 1; Hck Nef HTS: -5; eIF4E-4G inh: 1; Runt-CBFb FRET: 0

How did COc1ccc(-c2cccc(NS(=O)(=O)c3cc([N+](=O)[O-])ccc3C)c2)nn1 do in these assays?
RanGTP-Imp inh: 1

Results for COc1c(F)c(F)c(C(=O)Nc2ccc(NC(=O)c3ccco3)cc2)c(F)c1F ?
RanGTP-Imp inh: 0; Runt-SMMHC FRET: -3; PERK inh: 0; Hck Nef HTS: 1; eIF4E-4G inh: -20; Runt-CBFb FRET: 0

What do the screens show for `CC(=O)Oc1cc(C(C)C)c(OCCN(C)C)cc1C`?
RanGTP-Imp inh: -1; Runt-SMMHC FRET: 4; PERK inh: 1; Hck Nef HTS: -1; eIF4E-4G inh: 0; Runt-CBFb FRET: 1
